ABCG2 block = ABCG2 efflux pump inhibitors, primary screen, multiplex with ABCB1, IgMXP3 cells, flow cytometry; AID 1325, 2008; inhibition, % at 6.6 µM; JC-1 efflux; 190,000 compounds, 0.1% hits; Broad substrate specificity ATP-binding cassette transporter ABCG2 (Homo sapiens), Q9UNQ0;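 active = inhibition above 80%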;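 also: 0% = DMSO and 100% = nicardipine control wells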
Target sequence (Q9UNQ0 whole entry, looked up): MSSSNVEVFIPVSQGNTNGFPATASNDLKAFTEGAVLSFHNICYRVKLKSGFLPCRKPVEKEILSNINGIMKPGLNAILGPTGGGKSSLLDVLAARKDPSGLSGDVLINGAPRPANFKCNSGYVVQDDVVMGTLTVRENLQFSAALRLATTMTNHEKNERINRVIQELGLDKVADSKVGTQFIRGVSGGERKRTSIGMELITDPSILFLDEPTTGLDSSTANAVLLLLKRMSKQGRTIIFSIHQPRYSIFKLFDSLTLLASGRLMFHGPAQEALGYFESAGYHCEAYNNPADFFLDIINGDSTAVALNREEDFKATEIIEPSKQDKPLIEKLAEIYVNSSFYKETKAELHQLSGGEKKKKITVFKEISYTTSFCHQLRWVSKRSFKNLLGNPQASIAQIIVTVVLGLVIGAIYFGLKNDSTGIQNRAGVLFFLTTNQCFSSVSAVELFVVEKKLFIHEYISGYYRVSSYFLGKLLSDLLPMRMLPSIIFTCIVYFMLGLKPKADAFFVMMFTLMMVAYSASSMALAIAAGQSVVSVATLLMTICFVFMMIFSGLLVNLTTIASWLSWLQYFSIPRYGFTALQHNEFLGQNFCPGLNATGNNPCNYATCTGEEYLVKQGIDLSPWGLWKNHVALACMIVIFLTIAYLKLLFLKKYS
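Measure – % inhibition of efflux relative to nicardipine and DMSO · Test system – ABCG2 IgMXP3 and barcoded ABCB1 CCRF-Adr cell mix · Control set – nicardipine as high control, DMSO as low control · Compound – one concentration, 6.6 µM final · Signal – flow cytometry of retained JC-1 fluorescence · Timing – 10 min exposure at 25 °C with rotation, no wash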
Arbovirus anti = antivirals against arbovirus infection, primary screen, cell-based, full library, 10K replicate subset; arbovirus infection cell-based antiviral screen; AID 1251, 2008; inhibition, % at 10 µM; 200,000 compounds, 0.37% hits; in the data active = inhibition above about 30%
p47phox inh = p47phox/p22phox peptide binding inhibitors, primary screen, biochemical, uHTS, NADPH oxidase regulatory subunit; Neutrophil cytosol factor 1 (Homo sapiens), P14598; fluorescence polarization, 2 h; inhibition, % at 24.7 µM; 220,000 compounds, 0.53% hits;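 active = inhibition above about 30%, limit read from the data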;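 also: 0% = p47phox with labelled peptide and 100% = labelled peptide alone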
HSV replic up = enhancers of HSV replication in host cells, fold increase, host cell viability; 220,000 compounds, 0.005% hits; HSV replication augmentation in cells; maximum fold increase; AID 1956, 2009; in the data active = maximum fold increase above about 1.5; inconclusive = no clear call, values can overlap the other calls; tested in PC3 cells
ABCB1 block = ABCB1 efflux pump inhibitors, primary screen, cell-based, multiplex, flow cytometry, ABCG2 counter-screen; inhibition, % at 6.6 µM; CCRF-Adr cells, JC-1 efflux; ATP-dependent translocase ABCB1 (Homo sapiens), P08183; 190,000 compounds, 0.067% hits; in the data active = inhibition above about 40%;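 also: 0% = vehicle and 100% = reference inhibitor; higher value means more JC-1 retained so stronger ABCB1 efflux block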
Furin inh = human furin inhibitors, primary screen, biochemical, fluorescence intensity; AID 463115, 2010; inhibition, % at 20 µM or 30 µM; 220,000 compounds, 0.061% hits; P09958; purified furin, fluorogenic substrate cleavage; in the data active = inhibition above about 25%
Starred values were filed as active, the others as inactive; i = inactive; ? = inconclusive; · = no result shown; + = active, no number. Most compounds without a hit are left out; they make up all but 0.95% or so of the library.

SMILES	ABCG2 block	Arbovirus anti	p47phox inh	HSV replic up	ABCB1 block	Furin inh
Cc1nnc(SCc2ccccc2)[nH]c1=O	1	1	-4	i	0	-36
O=C(Cn1c(O)c(/C=C2\C=Nc3ccc(Br)cc32)sc1=O)N1CCCC1	-1	-9	39*	·	0	-10
Cc1ccc2nc3sc(-c4nnc(-c5ccccc5[N+](=O)[O-])o4)c(N)c3cc2c1	-1	1	44*	·	0	-2
O=C(N/N=C/c1ccc([N+](=O)[O-])o1)c1cc2ccccc2o1	·	·	-24	i	·	-27
Cc1ccc2c(c1)c1c(n2CC(O)Cn2c(C)nc3ccccc32)C(=O)CCC1 (stereo not drawn)	2	37*	-2	i	2	-22
Cc1nc2ccccc2nc(=O)c1NNc1ccccc1	10	-1	74*	i	1	1
Oc1[nH]c(=S)sc1/C=C1\C(c2ccccc2)=Nc2ccccc21	-4	-11	32*	?	-1	-13
COCCn1c(SCC(=O)N2CCCc3ccccc32)nc2ccccc2c1=O	7	2	68*	i	2	-9
O=C(NCc1cccnc1)c1cc(-c2cccs2)on1	1	2	138*	·	0	-21
CCOC(=O)c1sc2nc(Cc3ccc(Cl)cc3)[nH]c(=S)c2c1C	0	6	-15	i	0	-5
CCOc1ccc(OCc2ccc(C(=O)N3CCCC3)o2)cc1	7	-1	-11	i	41*	-8
C#CCOCCOCCOCCNc1nc(N2CCN(C(=O)C(Cc3ccc(O)cc3)n3cc(C(N)CC(C)C)nn3)CC2)nc(N2CCN(C(=O)C(Cc3cc4ccccc4[nH]3)n3cc(C(N)C(C)CC)nn3)CC2)n1 (stereo not drawn)	-1	-5	·	·	0	-28
CC(=O)N1CC(=O)N(Cc2ccccc2)/C(=C/c2ccccc2)C1=O	3	-1	134*	i	1	-12
Cc1cc(C)c(NC(=O)NC(=O)C(Cl)(Cl)Cl)c(C)c1	7	5	-2	i	1	-21
CCc1cc(C(=O)O)c(NC(=O)c2cc(OC)c(OC)c(OC)c2)s1	-1	76*	-15	i	-1	-22
COc1ccc(/C=N/NC(=O)c2nn(-c3ccc(C)c(C)c3)c(=O)c3ccccc23)cc1	-2	-6	+	i	-1	-15
CCOC(=O)c1c(NC(=O)CSc2ncnc3ccccc23)sc(C(C)=O)c1C	40	3	-74	i	42*	-8
CCOC(=O)CN(C)C(=O)C1CCCN1C(=O)OC(C)(C)C (stereo not drawn)	·	·	·	i	·	·
CC(NC(=O)c1cccs1)c1nnc(SCc2ccc(Cl)cc2Cl)n1C (stereo not drawn)	10	77*	-5	i	1	-9
COc1ccccc1Oc1ccc2c(c1)C(=O)N(c1cccc3ncccc13)C2=O	4	-5	36*	i	2	-13
COc1ccc(OC)c(C2C(C(=O)Nc3nc4ccccc4s3)=C(C)NC3=C2C(=O)CCC3)c1 (stereo not drawn)	11	-11	-40	i	6	-8
COc1ccc(CCNC(=O)c2c(C)nc3ccccn23)cc1	1	21	-7	i	0	-23
COc1ccc(-c2cn[nH]c2-c2ccc(OCc3ccc([N+](=O)[O-])cc3)cc2O)cc1	26	8	35*	i	1	-3
CC(C)c1ccc(OCC(=O)Nc2cccc(C(=O)Nc3ccccc3C(=O)O)c2)cc1	-11	26	-36	i	-2	-13
COc1ccc(N2C(=O)C(CC(=O)Nc3ccccc3)N(Cc3ccccn3)C2=S)cc1 (stereo not drawn)	0	-5	-28	i	0	-7
SMILES	ABCG2 block	Arbovirus anti	p47phox inh	HSV replic up	ABCB1 block	Furin inh
CCn1c(CCCCc2n[nH]c(=S)n2CC)n[nH]c1=S	7	3	-7	i	1	-25
COc1cc(-c2noc(-c3ccccc3C(=O)NCc3ccco3)n2)cc(OC)c1OC	3	-4	42*	i	1	-18
N#Cc1c(-c2ccco2)c2c([nH]c1=S)CCCC2	0	7	-22	i	0	·
C=CCN(CC=C)C(=S)NC(=O)Cc1cccc2ccccc12	0	56*	-6	i	0	-19
C=CCOc1nc2c(c(=O)n(Cc3ccc(Cl)c(Cl)c3)c(=O)n2C)n1C	·	·	·	i	·	-21
CC1CC(C)(C)CC2(C1)NC(=O)N(CC(=O)NCCc1c[nH]c3ccccc13)C2=O (stereo not drawn)	6	32*	-26	i	0	-10
Nc1nc(SCC(=O)N2N=C3/C(=C/c4ccco4)CCCC3C2c2ccco2)n[nH]1 (stereo not drawn)	8	9	-7	i	0	15
CCc1cccc(C)c1NC(=S)N(CCN(C)C)C(C)c1ccco1 (stereo not drawn)	·	·	-10	i	·	-33
CCOC(=O)/C(C)=C1\NC(C)(C)Cc2ccccc21	0	7	62*	i	0	-26
Cn1c(C(O)C(O)c2ccccc2)nc2ccccc21 (stereo not drawn)	2	1	6	i	0	-31
CC(=O)NCCc1nc2ccccc2n1Cc1cccc(C)c1	·	·	3	i	·	-14
COc1ccccc1NC(=O)Cc1noc(CSc2n[nH]c(N)n2)n1	3	1	6	i	0	-17
CCOC(=O)C1=C(O)/C(=C\c2ccc(CNC(=O)C(=O)Nc3ccc(C)c(C)c3)o2)N=C1C	21	-3	-14	·	0	-22
CC(=O)NCCCC(=O)NNC1CC(=O)N(c2cccc(Cl)c2)C1=O (stereo not drawn)	·	·	-8	i	·	-10
O=C(NCc1ccc(Cl)cc1)C(=O)NCC1OCCN1C(=O)c1cccs1 (stereo not drawn)	-1	-3	1	i	0	-20
Cc1ccc(-n2nnc(-c3nccn3C)n2)cc1	2	3	-13	i	0	-36
COC(=O)CCc1c(C)c(C(=O)c2ccc(F)cc2)c2ccccn12	3	6	-10	i	0	-3
CC1(C)CC(=O)C(C=Nc2cccnc2)=C(O)C1	0	-1	-2	i	0	41*
CCCc1nn2c(N)c(/C=C3\C=Nc4ccccc43)c(=O)nc2s1	-2	71*	-70	i	0	-17
COC(C[C@@H]1O[C@H]1C(=O)[C@@H](C)OCc1ccccc1)OC	·	·	·	i	·	·
CSc1nnc(C)c(=O)n1COC(=O)COc1ccc(Cl)cc1Cl	2	18	48*	i	0	-30
Cc1ccc(C)c(N2CCN(C(=O)CCn3c(=S)[nH]c4cc5c(cc4c3=O)OCO5)CC2)c1	22	13	-12	i	2	-28
